Laboratory results as given in PubChem BioAssay AID651723 (Broad Institute, 2012).
About 740 (0.21%) of roughly 350,000 compounds were called active. The entries come from a sample that favours actives as a whole. Unmarked numbers belong to inactive results.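 The calls were made as follows: active = every replicate reaching activation of at least 50%, whatever the mean replicate activation; inconclusive = replicates that disagree or another doubt; inactive = the rest.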

Assay: compounds raising PGC1a acetylation signal, primary screen, PGC1a modulator project, cell-based, U2OS, AlphaScreen, signal-increasing mode (AID 651723)
Conditions: overnight, at 15.6 µM, hits give high values
How it was run: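 Test system: U2OS cells expressing flag-PGC1a plus GCN5; Amount: 7000 U2OS cells per well; Compound: single test concentration per compound; Incubation: compound overnight at 37 °C, each detection step 1 h RT; Signal: AlphaScreen lysate read.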
For `CCN(CC)C(=O)c1ccc(O)c(OC)c1`, the activation was -55.9%. Work on `NC(=NC(=O)c1ccccc1)N1CCOCC1` yielded an activation of -84.1%. `O=C(Cc1ccccc1)N1N=C(c2ccncc2)CC1(O)C(F)(F)F` (stereo not given) showed an activation of -50%. With `CN(C)c1ccc(-n2cccc2/C=N/n2cnnc2)cc1` the activation was -55.5%. In the case of `CCCCC(=O)Nc1ccc(C(=O)NCCCn2ccnc2)cc1`, the activation is reported as 71.6% (active). With `NC(=O)Cc1ccc2c(c1)[nH]c1ccccc12` the activation was 116% (active). For `COc1ccc(C(=O)Nc2nc(-c3ccc(OC)cc3)c(-c3ccc([N+](=O)[O-])cc3)s2)cc1`, the activation was 55.6% (active). For `Cc1cccc(NC(=O)c2ccc([N+](=O)[O-])o2)c1`, the activation was 149% (active). In the case of `O=C(NCc1ccccc1)C(c1ccccc1)N(C(=O)c1csnn1)c1ccc(F)cc1` (stereo not given), the activation is reported as 85.7% (active). Molecule `COc1ccc(CC(NC(C)=O)C(=O)N2CCN(C(=O)Nc3cccc(Cl)c3)CC2)cc1OC` (stereo not given) has an activation of -50.7%. In the case of `C[C@H](CO)N1C[C@H](C)[C@@H](CN(C)Cc2cccnc2)Oc2cc(C3=CCCC3)ccc2S1(=O)=O`, the activation is reported as -50.5%. `O=C(Nc1cccc(Cl)c1)c1cncn1-c1ccc(F)cc1` gave an activation of -44.8%. With `CC(C)(C)c1cc(C(=O)N/N=C/c2ccc([N+](=O)[O-])s2)n[nH]1` the activation was 80.1% (active). With `CCc1ccc(N2CC(O)=C(c3nc4ccccc4c(=O)[nH]3)C2=N)cc1` the activation was 165% (active). For `CC[C@H]1CN2CCc3cc(OC)c(OC)cc3[C@@H]2C[C@@H]1C[C@H]1NCCc2cc(OC)c(OC)cc21`, the activation was -83.7%. Molecule `CN1OC[C@@H]2CN(S(=O)(=O)c3cccc4ccccc34)[C@H](c3ccc(N4CCCCC4)cc3)C[C@@H]21` has an activation of -47.9%. For `CC(C)NC(=O)Nc1ccc2c(c1)C(=O)N([C@@H](C)CO)C[C@@H](C)[C@H](CN(C)S(=O)(=O)c1ccccc1)OCCCC[C@@H](C)O2`, the activation was -124%. Molecule `CCOCCc1nn2c(=O)cc(CSCC(=O)Nc3cccc(C)c3C)nc2s1` has an activation of -38.7%. `COc1ccc(NC(=O)/C(Cl)=C(/Cl)S(=O)Cc2ccc(C)cc2)cn1` (stereo not given) gave an activation of -69.3%. With `Cc1csc(NC(=O)NC2(C(F)(F)F)Oc3ccccc3O2)n1` the activation was 74.6% (active). With `CC(C)Cc1nn2c(=O)cc(O)nc2s1` the activation was -40.3%. For `CC(C)c1cc(C(=O)N/N=C/C(Br)=C/c2ccccc2)n[nH]1`, the activation was 125% (active). Molecule `N#Cc1ccc(C(c2ccc(C#N)cc2)n2cncn2)cc1` has an activation of -48.6%. For `CCc1cc2c(N3CCN(c4nnc(CC)s4)CC3)ncnc2s1`, the activation was 53.5% (active). In the case of `Clc1ccc(-c2nnc(-c3ccccc3)nc2N2CCSCC2)cc1`, the activation is reported as 80.9% (active). With `COc1ccc(Oc2c(Cl)cnn(-c3ccccc3)c2=O)cc1` the activation was 112% (active). With `COc1ccc(C(=O)/C=C/c2cccnc2)c(OC)c1` the activation was 70.7% (active). With `COc1cc(NC(=O)c2[nH]cnc2C(N)=O)cc(C(=O)Nc2cccc(C(F)(F)F)c2)c1` the activation was -62.8%. Work on `O=S(=O)(c1ccc(Br)cc1)n1ccc2ccccc21` yielded an activation of -40.2%. `CCc1ccc(NC(=O)CSc2nnc(-c3cnccn3)n2Cc2ccco2)cc1` showed an activation of -45.6%. `C[C@@H]1CCCCO[C@@H](CN(C)CC2CC2)[C@H](C)CN([C@H](C)CO)C(=O)c2cc(NS(=O)(=O)c3ccccc3)ccc2O1` showed an activation of -56.4%. `C[C@@H]1CCCCO[C@@H](CN(C)CC2CC2)[C@@H](C)CN([C@H](C)CO)C(=O)c2cc(NC(=O)C3CCCCC3)ccc2O1` showed an activation of -52.5%. With `Cc1nc2ccccc2c(=O)n1NC(=O)c1ccc(Cl)c([N+](=O)[O-])c1` the activation was -44.8%. For `Cc1cc(C(=O)NNS(=O)(=O)c2ccccc2C(F)(F)F)nn1C(C)(C)C`, the activation was 259% (active). `Cc1ccc(S(=O)(=O)Nc2ccc3c(c2)C(=O)N([C@H](C)CO)C[C@H](C)[C@H](CN(C)C(=O)NC(C)C)OCCCC[C@@H](C)O3)cc1` gave an activation of -41.5%. `Cc1noc(C)c1S(=O)(=O)Nc1ccc2c(c1)C(=O)N([C@@H](C)CO)C[C@@H](C)[C@@H](CN(C)S(=O)(=O)c1ccccc1)O2` showed an activation of -50.3%. Work on `CCc1ccc(NC(=O)Nc2ccncc2)cc1` yielded an activation of -48.9%. Work on `CCOC(=O)c1ccc2[nH]c(C)c(CN3CCN(C)CC3)c(=O)c2c1` yielded an activation of -59.3%. `Cc1cc(C)c(S(=O)(=O)NCC2CCC(C(=O)NCc3ccc4c(c3)OCO4)CC2)c(C)c1` (stereo not given) gave an activation of -43.2%. With `Cc1cccc(CS(=O)(=O)c2ncc(Cl)c(C(=O)Nc3ccc(F)cc3)n2)c1` the activation was 138% (active). In the case of `CCn1c(/C=C/c2ccc([N+](=O)[O-])o2)nc2ccccc2c1=O`, the activation is reported as 149% (active). In the case of `S=C1NC(c2ccccc2)=NCN1c1ccc(Br)cc1`, the activation is reported as -80.9%. In the case of `CC(C)C(OC(=O)c1cccs1)C(=O)NC1CCCCC1` (stereo not given), the activation is reported as 90.6% (active). `COc1cccc(CNC(=O)CCC2CCCN(Cc3ccc(OC(F)F)cc3)C2)c1` (stereo not given) showed an activation of -52.5%. With `O=[N+]([O-])c1c(NCCO)cc(Sc2nc3ccccc3s2)c2nonc12` the activation was -45%. Work on `NC(=O)N/N=C\c1cccs1` yielded an activation of -76.7%. For `COc1ccc(C#Cc2ccc([C@H]3[C@@H](CO)N4CCCCN(C(=O)Nc5ccccc5)C[C@H]34)cc2)cc1`, the activation was 77.7% (active). `O=C(NC1=CC(=O)c2ccccc2C1=O)c1ccccc1` gave an activation of -80.8%. With `O=C1CN(S(=O)(=O)Cc2ccccc2)C[C@@H]2[C@@H](c3ccc(C#Cc4cccc(F)c4)cc3)[C@@H](CO)N12` the activation was 60.3% (active). With `Cc1nc(Nc2ccc3c(c2)OCCO3)c2nnn(Cc3ccccc3Cl)c2n1` the activation was -56.2%. `COCC(=O)Nc1ccc2c(c1)OC[C@H](C)N(C(=O)c1ccccc1F)C[C@H](C)[C@H](OC)CN(C)C2=O` showed an activation of -42.9%. For `N#Cc1cccc(NC(=O)COC(=O)c2ccccc2C(=O)c2ccc(Cl)c([N+](=O)[O-])c2)c1`, the activation was -46.9%. With `c1ccc2c(-c3nn4nnnc4c4ccccc34)cccc2c1` the activation was 71% (active). With `Cc1[nH]c(=O)c(C(=O)/C=C/c2ccccc2)c2c1CCCC2` the activation was -53.2%. Molecule `CCOC(=O)c1c(-c2ccc(C)cc2C)csc1NC(=O)CSc1nnnn1C` has an activation of -46.2%.
